From ChEMBL document CHEMBL1138329, “Pharmacokinetic/pharmacodynamic model-guided identification of hypoxia-selective 1,2,4-benzotriazine 1,4-dioxides with antitumor activity: the role of extravascular transport” (J Med Chem, 2007)
pIC50: −log10 of the molar value.

What was measured:
[1] = system: Mus musculus; assay: Toxicity in ip dosed CD1 mouse; format: organism-based; conditions: in vivo
Procedure, shortened: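 MTD in CD-1 homozygous nude mice after single i.p. doses (HCl salts in saline, 5% DMSO/saline or lactate buffer pH 4.0), escalated in 1.33-fold increments. MTD taken as the highest dose causing no death, no body weight loss >15% and no other severe morbidity in any of 6 mice.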

[2] = system: HT-29; assay: Antitumor activity against human HT29 cells implanted in CD1 mouse assessed as clonogenic survival at 133 umol/kg, ip after 18 hrs relative to control; format: functional
Procedure, shortened: (§1)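 HT29 xenografts in CD-1 homozygous nude mice; single i.p. dose of drug alone, formulated as the HCl salt in 0.9% saline, 5% DMSO/saline or lactate buffer (pH 4.0). Tumors excised 18 h later, dissociated to single-cell suspensions and plated. Clonogens/g of tumor counted; surviving fraction = treated/control clonogens/g.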

[3] = system: HT-29; assay: Effect on human HT29 cells under hypoxic conditions assessed as drug level causing 10% clonogenic survival; format: functional
Procedure, shortened: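 HT29 suspensions (1 or 2 × 10^6 cells/mL) in serum-free medium were stirred under 5% CO2/95% N2 for 90 min. Drug was added from deoxygenated DMSO stock at a level giving about 10% survival at 1 h, and samples were taken up to 3 h. Clonogenic survival (14 days, methylene blue) was fitted with the HPLC concentration–time data, and the 10% survival exposure was interpolated.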

[4] = system: HT-29; assay: Diffusion coefficient, D in HT29 multicellular layers; format: ADME, cell-based; conditions: human
Procedure, shortened: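 HT29 multicellular layers were grown 3 days on collagen-coated Teflon membranes, equilibrated 60 min under 95% O2/5% CO2 at 37 °C, then placed in a diffusion chamber. Donor and receiver were sampled up to 5 h and assayed by HPLC. D came from fitting both profiles to a Fickian model with membrane and MCL in series, corrected by support-only Ds.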

[5] = Cmax in CD1 mouse at 133 umol/kg, ip; format: ADME, organism-based; design: dose 133 umol/kg, route intraperitoneal; conditions: in vivo
Procedure, shortened: (§2)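 Single i.p. dose to CD-1 homozygous nude mice, drug as HCl salt in 0.9% saline, 5% DMSO/saline or lactate buffer (pH 4.0). Plasma total drug measured by HPLC at 75 or 100% of MTD (MTD from 1.33-fold dose steps, 6 mice). Noncompartmental analysis gave AUC, Cmax and t1/2.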

[6] = Solubility in culture medium in presence of 5% fetal calf serum; format: physicochemical; conditions: culture medium with 5% fetal calf serum
[7] = system: HT-29; assay: Cytotoxicity against human HT29 cells under hypoxic conditions after 4 hrs; format: functional, cell-based; conditions: HT-29, 4 h
[8] = AUC in CD1 mouse at 133 umol/kg, ip; format: ADME, organism-based; conditions: plasma; procedure, shortened: as §2
[9] = system: HT-29; assay: Antitumor activity against human HT29 cells implanted in CD1 mouse at 133 umol/kg, ip administered 5 mins after irradiation by excision assay relative to radiation alone; format: functional
Procedure, shortened: (§3)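 Hypoxic-cell excision assay in HT29 xenografts in CD-1 homozygous nude mice. Mice received 20 Gy γ radiation to sterilize oxic tumor cells, then a single i.p. drug dose (HCl salt in saline, 5% DMSO/saline or pH 4.0 lactate buffer) 5 min later. Tumors excised at 18 h and plated for clonogens/g. Log cell kill = log(clonogens/g, radiation only) − log(clonogens/g, radiation plus drug).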

[10] = system: SiHa; assay: Cytotoxicity against human SiHa cells under hypoxic conditions after 4 hrs; format: functional, cell-based
[11] = system: HT-29; assay: Antitumor activity against human HT29 cells implanted in CD1 mouse assessed as clonogenic survival at 316 umol/kg, ip after 18 hrs relative to control; format: functional; procedure, shortened: as §1
[12] = Protein binding in mouse plasma by equilibrium dialysis; format: ADME, cell-free; conditions: read-out: PPB (converted)
[13] = Cmax in CD1 mouse at 316 umol/kg, ip; format: ADME, organism-based; design: dose 316 umol/kg, route intraperitoneal; conditions: in vivo; procedure, shortened: as §2
[14] = Half life in CD1 mouse at 316 umol/kg, ip; format: ADME, organism-based; conditions: in vivo; procedure, shortened: as §2
[15] = system: SiHa; assay: Ratio of IC50 for SiHa cells under oxic conditions to hypoxic conditions after 4 hrs; format: functional, Homo sapiens
[16] = system: HT-29; assay: Antitumor activity against human HT29 cells implanted in CD1 mouse at 316 umol/kg, ip administered 5 mins after irradiation by excision assay relative to radiation alone; format: functional; procedure, shortened: as §3
[17] = system: HT-29; assay: Ratio of IC50 for HT29 cells under oxic conditions to hypoxic conditions after 4 hrs; format: functional, Homo sapiens
[18] = system: HT-29; assay: Antitumor activity against human HT29 cells implanted in CD1 mouse assessed as clonogenic survival at 562 umol/kg, ip after 18 hrs relative to control; format: functional; procedure, shortened: as §1
[19] = Cmax in CD1 mouse at 562 umol/kg, ip; format: ADME, organism-based; design: dose 562 umol/kg, route intraperitoneal; conditions: in vivo; procedure, shortened: as §2
[20] = Half life in CD1 mouse at 562 umol/kg, ip; format: ADME, organism-based; conditions: in vivo; procedure, shortened: as §2
[21] = system: HT-29; assay: Antitumor activity against human HT29 cells implanted in CD1 mouse at 562 umol/kg, ip administered 5 mins after irradiation by excision assay relative to radiation alone; format: functional; procedure, shortened: as §3
[22] = Cmax in CD1 mouse at 750 umol/kg, ip; format: ADME, organism-based; design: dose 750 umol/kg, route intraperitoneal; conditions: in vivo; procedure, shortened: as §2
[23] = AUC in CD1 mouse at 750 umol/kg, ip; format: ADME, organism-based; conditions: plasma; procedure, shortened: as §2
[24] = system: HT-29; assay: Antitumor activity against human HT29 cells implanted in CD1 mouse at 750 umol/kg, ip administered 5 mins after irradiation by excision assay relative to radiation alone; format: functional; procedure, shortened: as §3
[25] = system: HT-29; assay: Antitumor activity against human HT29 cells implanted in CD1 mouse assessed as clonogenic survival at 750 umol/kg, ip after 18 hrs relative to control; format: functional; procedure, shortened: as §1
[26] = Half life in CD1 mouse at 750 umol/kg, ip; format: ADME, organism-based; conditions: in vivo; procedure, shortened: as §2

Row | SMILES | MTD [1] | Activity [3] | D [4] | solubility [6] | pIC50 [7] | pIC50 [10] | fraction unbound [12] | Ratio IC50 [15] | Ratio IC50 [17] | other results
1 | Nc1n[n+]([O-])c2ccccc2[n+]1[O-] [TIRAPAZAMINE] | 178 µmol/kg | 24.3 µM·h | 4.04e-07 cm²/s | 8.9 mM | 5.29 | 5.60 |  |  |  | LCK [2]: 0.15; Cmax [5]: 61.7 µM; AUC [8]: 49.2 µM·h; LCK [9]: 0.59
2 | CCCN(CCC)CCNc1n[n+]([O-])c2ccccc2[n+]1[O-] | 316 µmol/kg | 3.9 µM·h | 1.71e-06 cm²/s | > 25 mM | 5.77 | 5.70 | 0.023 | 68 | 82 | LCK [11]: 0.01; Cmax [13]: 17 µM; half-life [14]: 11.8 min; LCK [16]: 0.25
3 | Cc1ccc2c(c1)[n+]([O-])c(NCCN(C)C)n[n+]2[O-] | 562 µmol/kg | 6.3 µM·h | 3.99e-07 cm²/s | > 51 mM | 5.72 | 5.96 | 0.04 | 200 | 159 | LCK [18]: 0.07; Cmax [19]: 104 µM; half-life [20]: 22.5 min; LCK [21]: 1
4 | CCc1ccc2c(c1)[n+]([O-])c(NCCCN1CCOCC1)n[n+]2[O-] | 1000 µmol/kg | 56.5 µM·h |  | 55 mM | 4.98 | 5.25 |  | 66 | >36 | Cmax [22]: 139 µM; AUC [23]: 94.8 µM·h; LCK [24]: 0.82; LCK [25]: 0.13; half-life [26]: 24.9 min
